Results on 18 compounds are retold here after article PMC7870562 (Bioorganic chemistry, 2020).

SMILES strings stand for the structures.

One experiment concerns SK-Mel-28 cells. As to the kind of experiment: MTT cytotoxicity / cell viability assay, SK-Mel-28. The following applies: for IC50: Homo sapiens, SK-MEL-28, 48 h; for selectivity index: IC50 melanocytes / IC50 SK-Mel-28. It is filed as cell-based, human. Summed up: (§1)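 Cells in 5–10% FBS/DMEM were seeded at 5×10³ per well, refed at 24 h and grown to 70% confluence. They were treated for 48 h at 37°C, 5% CO2 with two-fold serial dilutions of test compound in DMSO (≤0.1%), […], in 8–10 repeats. After MTT, absorbance was read at 562 nm. Viability was expressed relative to DMSO controls and IC50 derived by nonlinear regression. Data are mean ± SD of ≥5 independent experiments in octuplicates.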

A further experiment has as its system HaCaT. As to the kind of experiment: MTT cytotoxicity / cell viability assay, HaCaT keratinocytes. It is filed as cell-based. The following applies: Homo sapiens, 48 h. Summed up: as §1
For a further experiment, the system named is A375 cells. In words: MTT cytotoxicity / cell viability assay, A375. It is filed as cell-based, human. The settings on record: for IC50: Homo sapiens, A-375, 48 h; for selectivity index: IC50 melanocytes / IC50 A375. The method, boiled down: as §1
The next experiment concerns A431 cells. In words: MTT cytotoxicity / cell viability assay, A431. The following applies: for IC50: Homo sapiens, A-431, 48 h; for selectivity index: IC50 HaCaT / IC50 A431. It counts as cell-based, human. Summed up: as §1
For the next experiment, the system named is Melanocyte. As to the kind of experiment: MTT cytotoxicity / cell viability assay, normal melanocytes. It is filed as cell-based. The settings on record: Homo sapiens, 48 h. The method, boiled down:
as §1

The subject of the next experiment is UWBCC1 cells. In words: MTT cytotoxicity / cell viability assay, UWBCC1. It counts as cell-based, human. The settings on record: for IC50: Homo sapiens, 48 h; for selectivity index: IC50 HaCaT / IC50 UWBCC1. Summed up: as §1
Another experiment deals with CDK2/Cyclin A (Homo sapiens, UniProt P24941). In words: In vitro kinase activity assay. It counts as biochemical. The settings on record: 10-dose, three-fold serial dilution from 100 μM. Summed up:
(§2)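 Kinase profiling was run at Reaction Biology. IC50 values came from 10-dose mode, three-fold serial dilutions starting at 100 μM. Reference inhibitors were co-assayed at 1 and 10 μM.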

In another experiment the target is c-Kit (Homo sapiens, UniProt P10721). In words: In vitro kinase activity assay. It is filed as biochemical. The method, boiled down: as §2
In the next experiment the target is mTOR/FRAP1 (Homo sapiens, UniProt P42345). In words: In vitro kinase activity assay. It is filed as biochemical. The method, boiled down:
as §2

c-Kit, sequence (P10721 26-976): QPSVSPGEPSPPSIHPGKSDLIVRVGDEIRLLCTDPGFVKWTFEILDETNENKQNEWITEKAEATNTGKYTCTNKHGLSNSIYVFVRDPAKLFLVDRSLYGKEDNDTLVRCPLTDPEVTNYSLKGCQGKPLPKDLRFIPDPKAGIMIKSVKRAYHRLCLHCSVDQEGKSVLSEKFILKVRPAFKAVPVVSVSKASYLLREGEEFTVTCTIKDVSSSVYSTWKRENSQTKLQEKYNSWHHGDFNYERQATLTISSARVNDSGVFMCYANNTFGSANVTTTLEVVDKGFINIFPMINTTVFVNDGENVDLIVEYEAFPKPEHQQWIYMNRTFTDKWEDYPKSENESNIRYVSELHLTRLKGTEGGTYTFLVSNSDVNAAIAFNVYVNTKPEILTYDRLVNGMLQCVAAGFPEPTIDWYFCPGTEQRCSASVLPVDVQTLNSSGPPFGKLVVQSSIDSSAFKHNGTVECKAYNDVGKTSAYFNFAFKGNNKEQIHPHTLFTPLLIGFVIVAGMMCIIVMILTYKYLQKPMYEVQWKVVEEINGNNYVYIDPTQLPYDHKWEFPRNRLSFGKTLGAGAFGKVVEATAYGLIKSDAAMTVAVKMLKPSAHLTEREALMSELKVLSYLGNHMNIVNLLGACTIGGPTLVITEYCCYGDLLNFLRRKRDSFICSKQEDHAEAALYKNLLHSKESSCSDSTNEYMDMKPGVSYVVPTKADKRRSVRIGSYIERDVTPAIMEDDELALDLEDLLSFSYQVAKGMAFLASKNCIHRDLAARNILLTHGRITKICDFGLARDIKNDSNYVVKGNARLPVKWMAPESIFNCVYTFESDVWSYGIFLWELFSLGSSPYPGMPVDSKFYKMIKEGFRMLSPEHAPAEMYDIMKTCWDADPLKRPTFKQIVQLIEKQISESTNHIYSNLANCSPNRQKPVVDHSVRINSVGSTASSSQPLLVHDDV

For `COc1cccc2c1C(=O)c1c(O)c3c(c(O)c1C2=O)C[C@@](O)(C(=O)CO)C[C@@H]3O[C@H]1C[C@H](N)[C@H](O)[C@H](C)O1` [Doxorubicin, reference compound], the IC50 (in general, the concentration that gives 50% inhibition) with SK-Mel-28 cells was determined as 0.23 ± 0.06 µM; in the experiment with HaCaT, 0.07 ± 0.01 µM; in the experiment with A375 cells, 0.1 ± 0.01 µM; in the experiment on A431 cells, 0.37 ± 0.02 µM. This compound also gave a selectivity index in the experiment with A431 cells of 0.2.

Consider `O=c1c(O)c(-c2ccccc2)oc2ccccc12` [F1, 3-Hydroxy-2-phenyl-4H-chromen-4-one], for which the IC50 with SK-Mel-28 cells was found to be 21 ± 1 µM; in the experiment on Melanocyte, 27 ± 0.9 µM; in the experiment on HaCaT, 38 ± 0.02 µM; in the experiment with A375 cells, 14 ± 0.8 µM; in the experiment on UWBCC1 cells, 12 ± 0.8 µM; with A431 cells, 15 ± 0.04 µM. Besides, the selectivity index with SK-Mel-28 cells amounted to 1.2; with A375 cells, 1.9; in the experiment with UWBCC1 cells, 3.2; in the experiment on A431 cells, 2.5.

Turning to `COc1cccc(-c2oc3ccccc3c(=O)c2O)c1` [F2, 3-Hydroxy-2-(3-methoxyphenyl)-4H-chromen-4-one], the IC50 in the experiment with A375 cells was 28 ± 2.3 µM; in the experiment on A431 cells, 21 ± 16 µM.

For the compound `O=c1c(O)c(-c2ccc(SC(F)(F)F)cc2)oc2ccccc12` [F3, 3-Hydroxy-2-(4-((trifluoromethyl)thio)phenyl)-4H-chromen-4-one], the IC50 with SK-Mel-28 cells came to 5.2 ± 1.7 µM; in the experiment with Melanocyte it was 31 ± 0.74 µM; in the experiment with HaCaT, 27 ± 0.7 µM; with A375 cells, 14 ± 0.2 µM; with A431 cells it was 9.7 ± 2.3 µM. In addition, the selectivity index in the experiment on SK-Mel-28 cells amounted to 6.0; with A375 cells, 2.2; in the experiment with A431 cells, 2.8.

As for `O=c1c(O)c(-c2ccc(Br)cc2Cl)oc2ccccc12` [F4, 2-(4-Bromo-2-chlorophenyl)-3-hydroxy-4H-chromen-4-one], the half-maximal inhibitory concentration (IC50) with A375 cells is more than 100 µM; in the experiment on A431 cells, 61 ± 30 µM.

For the compound `O=c1c(O)c(-c2ccc(C(F)(F)F)cc2C(F)(F)F)oc2ccccc12` [F5, 2-(2,4-Bis(trifluoromethyl)phenyl)-3-hydroxy-4H-chromen-4-one], the 50% inhibitory concentration (IC50) in the experiment on A375 cells was 95 ± 12 µM; in the experiment on A431 cells, more than 100 µM.

Turning to `O=c1c(O)c(-c2cc(C(F)(F)F)cc(C(F)(F)F)c2)oc2ccccc12` [F6, 2-(3,5-Bis(trifluoromethyl)phenyl)-3-hydroxy-4H-chromen-4-one], the IC50 is more than 100 µM against CDK2/Cyclin A; 27 ± 4.1 µM in the experiment on SK-Mel-28 cells; 26 ± 1.3 µM in the experiment on Melanocyte; more than 100 µM against c-Kit; 31 ± 1.9 µM with HaCaT; 7 ± 0.32 µM with A375 cells. Also, the IC50 amounted to 6.6 ± 0.79 µM in the experiment on UWBCC1 cells and 8.6 ± 0.5 µM in the experiment with A431 cells. Further, the selectivity index with A375 cells amounted to 3.7; in the experiment with UWBCC1 cells it was 4.7; in the experiment on A431 cells it was 3.6.

In the case of `O=c1c(O)c(-c2ccc(OCc3ccccc3)cc2)oc2ccccc12` [F7, 2-(4-(Benzyloxy)phenyl)-3-hydroxy-4H-chromen-4-one], the concentration for half-maximal inhibition (IC50) in the experiment on A375 cells is 88 ± 35 µM; in the experiment with A431 cells, more than 100 µM.

Turning to `COc1ccc(-c2oc3cc(C)ccc3c(=O)c2O)c(Br)c1OC` [F10, 2-(2-Bromo-3,4-dimethoxyphenyl)-3-hydroxy-7-methyl-4H-chromen-4-one], the IC50 amounted to 31 ± 13 µM in the experiment on A375 cells, 11 ± 5 µM in the experiment on UWBCC1 cells and 36 ± 0.1 µM with A431 cells.

As for `Cc1ccc2c(=O)c(O)c(-c3ccc(C(C)(C)C)cc3)oc2c1` [F11, 2-(4-(Tert-butyl)phenyl)-3-hydroxy-7-methyl-4H-chromen-4-one], at mTOR/FRAP1, the “inhibition of mTOR kinase activity (in words)” value is “did not substantively inhibit”. Moreover, the concentration for half-maximal inhibition (IC50) against CDK2/Cyclin A stood at 32.5 µM; in the experiment with SK-Mel-28 cells, 18 ± 2 µM; in the experiment with Melanocyte it was 26 ± 1.1 µM; with HaCaT, 25 ± 0.78 µM; in the experiment with A375 cells, 11 ± 2 µM; in the experiment with UWBCC1 cells, 9.7 ± 0.6 µM. Moreover, the half-maximal inhibitory concentration (IC50) in the experiment with A431 cells turned out to be 4.7 ± 0.9 µM. The selectivity index in the experiment with SK-Mel-28 cells is recorded as 1.4; in the experiment on A375 cells it was 2.4; in the experiment with UWBCC1 cells it was 2.3; in the experiment with A431 cells, 4.7.

Turning to `COc1ccc2c(=O)c(O)c(-c3ccc(Br)cc3)oc2c1` [F12, 2-(4-Bromophenyl)-3-hydroxy-7-methoxy-4H-chromen-4-one], the 50% inhibitory concentration (IC50) in the experiment with A375 cells and in the experiment with A431 cells was more than 100 µM each time.

For `COc1ccc2c(=O)c(O)c(-c3ccc(C(C)(C)C)cc3)oc2c1` [F13, 2-(4-(Tert-butyl)phenyl)-3-hydroxy-7-methoxy-4H-chromen-4-one], the half-maximal inhibitory concentration (IC50) was 28 ± 24 µM in the experiment on A375 cells and more than 100 µM with A431 cells.

As to `COc1cccc(-c2oc3cc(Br)ccc3c(=O)c2O)c1` [F15, 7-Bromo-3-hydroxy-2-(3-methoxyphenyl)-4H-chromen-4-one], the IC50 in the experiment with A375 cells and with A431 cells was more than 100 µM in each case.

For the compound `COc1ccc(-c2oc3ccc(Br)cc3c(=O)c2O)cc1OC` [F16, 6-Bromo-2-(3,4-dimethoxyphenyl)-3-hydroxy-4H-chromen-4-one], the IC50 was 79.5 ± 9 µM in the experiment with A375 cells, 40 ± 0.89 µM in the experiment with UWBCC1 cells and more than 100 µM in the experiment on A431 cells.

For the compound `Cc1cc2oc(-c3ccc(C(C)(C)C)cc3)c(O)c(=O)c2cc1Cl` [F18, 2-(4-(Tert-butyl)phenyl)-6-chloro-3-hydroxy-7-methyl-4H-chromen-4-one], the figures for the IC50 with A375 cells and in the experiment on A431 cells were more than 100 µM and 24 ± 5.6 µM, respectively.

With `COc1cc(-c2oc3ccc(F)cc3c(=O)c2O)cc(OC)c1OC` [F22, 6-Fluoro-3-hydroxy-2-(3,4,5-trimethoxyphenyl)-4H-chromen-4-one], the IC50 in the experiment with Melanocyte was 24 ± 1.6 µM; with HaCaT, 23 ± 1.9 µM; in the experiment on A375 cells it was 15 ± 1.9 µM; in the experiment with UWBCC1 cells, 11 ± 2 µM; in the experiment with A431 cells, 13 ± 2.6 µM. In addition, the figures for the selectivity index in the experiment on A375 cells, with UWBCC1 cells and in the experiment with A431 cells were 1.6, 2.1 and 1.8, respectively.

Consider `COc1cc(OC)c(-c2oc3ccccc3c(=O)c2O)cc1OC` [F23, 3-Hydroxy-2-(2,4,5-trimethoxyphenyl)-4H-chromen-4-one], for which the IC50 in the experiment with SK-Mel-28 cells came to 19 ± 3 µM; in the experiment with Melanocyte it was 22 ± 1 µM; with HaCaT it was 24 ± 1.4 µM; in the experiment on A375 cells, 13 ± 3.1 µM; in the experiment with UWBCC1 cells, 9.4 ± 1.4 µM; with A431 cells it was 12 ± 1.9 µM. In addition, the selectivity index in the experiment on SK-Mel-28 cells is reported as 1.6; with A375 cells it was 1.7; in the experiment with UWBCC1 cells, 2.6; with A431 cells, 2.0.

Consider `COc1cc(OC)c(-c2oc3cc(Cl)ccc3c(=O)c2O)cc1OC` [F24, 7-Chloro-3-hydroxy-2-(2,4,5-trimethoxyphenyl)-4H-chromen-4-one], for which the IC50 in the experiment with A375 cells and with A431 cells was more than 100 µM in each case.
